We go through one molecule from ChEMBL document CHEMBL1949528, “New inhibitor of 3-phosphoinositide dependent protein kinase-1 identified from virtual screening” (Bioorg Med Chem Lett, 2012).

The test system of one test is U-251. The experiment in a line: Growth inhibition of human U251 cells after 48 hrs by sulforhodamine B assay. The format is functional. Particulars: U-251, 48 h. In a few lines: (§1)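 Run in the NCI-DTP 60-cell-line screen. Cells were exposed for 48 h to at least five 10-fold dilutions (0.01 to 100 μM). Cell growth was estimated by sulforhodamine B protein staining. Percentage growth at each level was taken from absorbances at time zero (Tz), of the untreated control (C) and of treated cells (Ti), as [(Ti-Tz)/(C-Tz)]*100.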
In general terms: Sulforhodamine B stains cellular protein and so reports cell mass.

In test [1] the target is T1, 3-phosphoinositide-dependent protein kinase 1 (Homo sapiens, UniProt O15530).
T1 sequence (O15530 whole entry): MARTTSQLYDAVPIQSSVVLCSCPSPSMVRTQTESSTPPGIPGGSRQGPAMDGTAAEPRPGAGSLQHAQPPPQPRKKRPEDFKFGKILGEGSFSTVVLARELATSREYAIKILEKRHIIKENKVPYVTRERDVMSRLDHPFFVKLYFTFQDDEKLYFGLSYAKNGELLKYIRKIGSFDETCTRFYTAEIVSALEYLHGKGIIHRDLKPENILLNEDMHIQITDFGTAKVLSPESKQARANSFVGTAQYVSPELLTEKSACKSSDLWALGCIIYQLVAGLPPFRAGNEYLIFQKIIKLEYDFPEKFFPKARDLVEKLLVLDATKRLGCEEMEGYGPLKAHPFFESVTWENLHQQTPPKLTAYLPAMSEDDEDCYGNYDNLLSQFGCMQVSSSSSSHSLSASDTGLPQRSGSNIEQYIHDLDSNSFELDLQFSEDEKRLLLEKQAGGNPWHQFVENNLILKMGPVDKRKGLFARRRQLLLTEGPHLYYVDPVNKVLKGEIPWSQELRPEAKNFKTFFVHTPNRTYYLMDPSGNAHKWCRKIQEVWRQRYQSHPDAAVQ
The experiment in a line: Inhibition of recombinant PDK1 using P2925 peptide as substrate by fluorescence polarization assay. In outline: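 A fluorescence polarization kit assay. Recombinant PDK1 phosphorylates the substrate peptide with DMSO or inhibitor present. The phosphopeptide formed competes with a fluorescein-labeled phosphopeptide tracer for an anti-phosphothreonine antibody, and polarization is then read on a plate reader. A standard reference inhibitor was run alongside.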

For the next test, the system named is RPMI-8226. Put plainly: Growth inhibition of human RPMI8226 cells after 48 hrs by sulforhodamine B assay. The format is functional. Particulars: RPMI-8226, 48 h. In a few lines:
as §1

For test [2], the system named is Hs-578T. The experiment in a line: Growth inhibition of human Hs578T cells after 48 hrs by sulforhodamine B assay. In kind it is functional. In outline:
as §1

The next test deals with DU-145. Put plainly: Growth inhibition of human DU145 cells after 48 hrs by sulforhodamine B assay. The format is functional. Particulars: DU-145, 48 h. In a few lines:
as §1

The test system of the next test is PC-3. The experiment in a line: Growth inhibition of human PC3 cells after 48 hrs by sulforhodamine B assay. To be noted: PC-3, 48 h. The format is functional. In outline: as §1
The test system of a further test is SF-295. The experiment in a line: Growth inhibition of human SF295 cells after 48 hrs by sulforhodamine B assay. The format is functional. To be noted: SF-295, 48 h. In outline: as §1
The next test concerns LOX IMVI. The experiment in a line: Growth inhibition of human LOXIMVI cells after 48 hrs by sulforhodamine B assay. In kind it is functional. In a few lines:
as §1

The next test concerns KM12. The experiment in a line: Growth inhibition of human KM12 cells after 48 hrs by sulforhodamine B assay. In kind it is functional. Particulars: KM12, 48 h. In outline:
as §1

For a further test, the system named is HOP-92. The experiment in a line: Growth inhibition of human HOP92 cells after 48 hrs by sulforhodamine B assay. In kind it is functional. To be noted: HOP-92, 48 h. In outline:
as §1

A further test concerns RXF 393. The experiment in a line: Growth inhibition of human RXF393 cells after 48 hrs by sulforhodamine B assay. To be noted: RXF 393, 48 h. The format is functional. In a few lines:
as §1

The subject of a further test is OVCAR-3. Put plainly: Growth inhibition of human OVCAR3 cells after 48 hrs by sulforhodamine B assay. The format is functional. To be noted: OVCAR-3, 48 h. In outline: as §1
A further test deals with SF-268. Put plainly: Growth inhibition of human SF268 cells after 48 hrs by sulforhodamine B assay. To be noted: SF-268, 48 h. The format is functional. In outline:
as §1

Test [3] relates to Hs-578T. The experiment in a line: Growth inhibition of human Hs578T cells at 10 uM after 48 hrs by sulforhodamine B assay. The format is functional. Particulars: read-out: GI. In outline: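 A single-concentration NCI-DTP test at 10 μM, run two times. After 48 h exposure, growth was read by sulforhodamine B staining and expressed as percentage growth, [(Ti-Tz)/(C-Tz)]*100, against time-zero and untreated-control absorbances. Growth inhibition is reported as 100 minus percentage growth.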

By GI50 is commonly meant the concentration at which growth is held to half of that of the control. A high value points to lower sensitivity of the cells. One may read the IC50 as the concentration that gives 50% inhibition. For the molecule `CCOC(=O)c1ccc(Nc2cc(C)nc(Nc3ccc(C(=O)OCC)cc3)n2)cc1`, the 50% growth inhibitory concentration (GI50) with U-251 was 9.88 µM; with RPMI-8226, 3.54 µM; with Hs-578T [2], below 10 µM; in the test with DU-145 it was 5.39 µM; in the test on PC-3, 6.02 µM; in the test with SF-295 it was 8.64 µM. Besides, the 50% growth inhibitory concentration (GI50) with LOX IMVI was 7.24 µM; in the test on KM12, 3.62 µM; in the test with HOP-92, 3.25 µM; with RXF 393 it was 5.05 µM; with OVCAR-3, 2.02 µM; with SF-268, 3.8 µM. For the same molecule, in test [1], the concentration for half-maximal inhibition (IC50) is 0.2 µM. In addition, in the test with Hs-578T [3], the inhibition of growth at 10 µM was 67%.
